Measurements published in ChEMBL document CHEMBL4513216, “Probing the Open Global Health Chemical Diversity Library for Multistage-Active Starting Points for Next-Generation Antimalarials” (ACS Infect Dis, 2020).

Assay: Toxicity liver stage against HepG2, at 10uM
Format: cell-based
Design: test concentration 10 uM, cell line HepG2-A16-CD81EGFP
Conditions: human, HepG2-A16-CD81EGFP cells; read-out: INHIBITION
Procedure, shortened: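 Uninfected HepG2-A16-CD81EGFP cells, 3 × 10^3 per well, 1536-well, plated on prespotted compound at 10 μM final, parasite-free screening media added to match infected plates; puromycin 10 μM positive, DMSO 0.5% negative; run in parallel with 48 h PbLuc assay at 37 °C, 5% CO2; viability by CellTiter-Glo luminescence, normalized to controls.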

CN(C)C(=O)CSc1nnc(CCNC(=O)OC(C)(C)C)o1
cytotoxicity at 10 µM: 13.7%

COc1ccc(C2SC(C)=Nc3c2c(=O)[nH]n3C2CCCCC2)cc1O (stereo unspecified)
cytotoxicity at 10 µM: 1%

CCOCC(=O)N1CCC(Oc2ccc(C(F)(F)F)cn2)CC1
cytotoxicity at 10 µM: 11.7%

O=C(NCC1CC1)C1CN(C(=O)c2cccc(Cl)c2)CC12CCOCC2 (stereo unspecified)
cytotoxicity at 10 µM: 1.18%

CCn1nc(C)c2nc(C(C)C)nc(N(C)Cc3ccco3)c21
cytotoxicity at 10 µM: 15.6%

CCN(Cc1c(C)nn(CC)c1C)S(=O)(=O)c1cnn(C)c1
cytotoxicity at 10 µM: 4.98%

c1ccc(CCN2CCCC2c2cncc(Nc3nncs3)n2)cc1 (stereo unspecified)
cytotoxicity at 10 µM: 5.62%

c1nnc(Nc2cncc(C3CCCN3CC3CC3)n2)s1 (stereo unspecified)
cytotoxicity at 10 µM: 3.01%

CC(=O)N1CCN([C@@H]2CN(C(=O)c3ccccc3)C[C@H]2O)CC1
cytotoxicity at 10 µM: -4.8%

CN1CCN(c2ccccc2CNC(=O)CSC(F)(F)F)CC1
cytotoxicity at 10 µM: 8.27%

CC(C)N1CCC(N2CCOC3(CCCC3)C2)C1=O (stereo unspecified)
cytotoxicity at 10 µM: 1.56%

CS(=O)(=O)NCC1CCCN(c2ccc(C(F)(F)F)cn2)C1 (stereo unspecified)
cytotoxicity at 10 µM: -17.3%

O=C(NS(=O)(=O)Cc1ccc(F)cc1)C1CCc2ccccc21 (stereo unspecified)
cytotoxicity at 10 µM: -13.1%

COc1cc(C(C)=O)ccc1SCC(=O)Nc1cccc(C)n1
cytotoxicity at 10 µM: 15.1%

CCN(Cc1cccc(-c2ccncc2)c1)S(N)(=O)=O
cytotoxicity at 10 µM: -12.6%

Cc1cc(=O)n(C)cc1NC(=O)Cc1ccc(C(F)(F)F)cc1
cytotoxicity at 10 µM: -14%

CCc1nc(CN2CCC(C(=O)N(C)C)CC2)cs1
cytotoxicity at 10 µM: 3.05%

c1n[nH]cc1CCCN1CCC(OC2CCCCC2)CC1
cytotoxicity at 10 µM: 2.97%

Cc1nc(C2CN(Cc3ccc(F)cc3Br)CCO2)no1 (stereo unspecified)
cytotoxicity at 10 µM: -4.75%

O=C(CNC(=O)C1CC1)NCC1CCCC1
cytotoxicity at 10 µM: 2.12%

CC(C)CCOc1ccc(C(C)NC(=O)Cn2cccnc2=O)cc1 (stereo unspecified)
cytotoxicity at 10 µM: -4.24%

COCc1nc2cc(NCc3ccc(C)o3)ccc2o1
cytotoxicity at 10 µM: -9.41%

COCCN1CCN(C(C)C(=O)Nc2ccnn2C(C)C)CC1 (stereo unspecified)
cytotoxicity at 10 µM: -8.83%

Cc1cc(CN2CCN(C(=O)CCc3cccc(F)c3F)CC2)on1
cytotoxicity at 10 µM: -6.16%

Cc1cc(CNC2CCCN(c3cccnn3)C2)no1 (stereo unspecified)
cytotoxicity at 10 µM: -15%

Cc1nn(C(C)C)c(C)c1NC(=O)c1ccccc1
cytotoxicity at 10 µM: -11.7%

CC1=C(C(=O)N(C)Cc2noc3c2CCCC3)C(C)NC(=O)N1 (stereo unspecified)
cytotoxicity at 10 µM: -0.844%

CSCCC(O)C(=O)N1CCN(Cc2cccc(Cl)c2)CC1 (stereo unspecified)
cytotoxicity at 10 µM: 6.48%

Cc1cccc(-n2nc(CC(C)C)nc2CCC(=O)N(C)C)c1
cytotoxicity at 10 µM: -9.61%

COCCN(C)C[C@H]1C[C@H](CO)CN(C(=O)c2ccn(C)c(=O)c2)C1
cytotoxicity at 10 µM: -2.75%

Cc1n[nH]c(C)c1CCC(=O)N(C)Cc1cn[nH]c1-c1ccc(F)cc1
cytotoxicity at 10 µM: 7.86%

COCCN1CCc2onc(C(c3ccccc3)c3ccccc3)c2C1
cytotoxicity at 10 µM: -7.35%

COc1cc(C(=O)N2Cc3cnc(C(C)(C)C)nc3C2)ccn1
cytotoxicity at 10 µM: 2.03%

Cc1cccc(C(C(=O)N2CC(c3ccncc3)C2)N(C)C)c1 (stereo unspecified)
cytotoxicity at 10 µM: -8.29%

CSc1ccccc1C(=O)Nc1ccc(OC2CCN(C)CC2)cc1
cytotoxicity at 10 µM: 3.39%

CC(C)Oc1cc(N2C[C@@H](C)O[C@@H](C)C2)nc(N)n1
cytotoxicity at 10 µM: -9.15%

Cc1nc(N2CCN(C(=O)C(C)(C)C)CC2)cc(-n2cnc(C)c2C)n1
cytotoxicity at 10 µM: -23.2%

Cc1nc(C(=O)N2CCC(Cc3cnc4[nH]ccc4c3)C2)co1 (stereo unspecified)
cytotoxicity at 10 µM: 9.36%

Fc1cc(CN2CCCC2Cn2cncn2)c2ncccc2c1 (stereo unspecified)
cytotoxicity at 10 µM: -14.1%

O=C(NCC(=O)N1CCCC(n2cncn2)C1)OCc1ccccc1 (stereo unspecified)
cytotoxicity at 10 µM: -13.5%

CN1N=C(C(=O)N2CCCC(n3cccn3)C2)CCC1=O (stereo unspecified)
cytotoxicity at 10 µM: -19%

Cc1nc(CNC(=O)NCC(O)c2ccc(F)cc2F)cs1 (stereo unspecified)
cytotoxicity at 10 µM: 6.5%

c1ccc2cc(OCCN3CCn4c(nnc4C4CC4)C3)ccc2c1
cytotoxicity at 10 µM: 5.49%

O=C(Nc1ccccc1F)N1CCN(Cc2noc(C3CC3)n2)CC1
cytotoxicity at 10 µM: -0.144%

COc1cc(C(=O)N2CCC(c3n[nH]c(C4CC4)n3)CC2)ccc1C
cytotoxicity at 10 µM: 3.37%

CN(Cc1nc(N)c2ccccc2n1)CC1CCCN1c1cccnn1 (stereo unspecified)
cytotoxicity at 10 µM: -1.4%
